Data reported in ChEMBL document CHEMBL4665884, “Structural Insights into the Recognition of Mono- and Diacetylated Histones by the ATAD2B Bromodomain” (J Med Chem, 2020).
pKd: −log10 of the molar value.

Columns and labels:
[1] = molecular target: T1, ATPase family AAA domain-containing protein 2B (Homo sapiens, UniProt Q9ULI0); assay: Binding affinity to N-terminal GST tagged human ATAD2B short form expressed in Escherichia coli by ITC analysis
T1 sequence (Q9ULI0 whole entry): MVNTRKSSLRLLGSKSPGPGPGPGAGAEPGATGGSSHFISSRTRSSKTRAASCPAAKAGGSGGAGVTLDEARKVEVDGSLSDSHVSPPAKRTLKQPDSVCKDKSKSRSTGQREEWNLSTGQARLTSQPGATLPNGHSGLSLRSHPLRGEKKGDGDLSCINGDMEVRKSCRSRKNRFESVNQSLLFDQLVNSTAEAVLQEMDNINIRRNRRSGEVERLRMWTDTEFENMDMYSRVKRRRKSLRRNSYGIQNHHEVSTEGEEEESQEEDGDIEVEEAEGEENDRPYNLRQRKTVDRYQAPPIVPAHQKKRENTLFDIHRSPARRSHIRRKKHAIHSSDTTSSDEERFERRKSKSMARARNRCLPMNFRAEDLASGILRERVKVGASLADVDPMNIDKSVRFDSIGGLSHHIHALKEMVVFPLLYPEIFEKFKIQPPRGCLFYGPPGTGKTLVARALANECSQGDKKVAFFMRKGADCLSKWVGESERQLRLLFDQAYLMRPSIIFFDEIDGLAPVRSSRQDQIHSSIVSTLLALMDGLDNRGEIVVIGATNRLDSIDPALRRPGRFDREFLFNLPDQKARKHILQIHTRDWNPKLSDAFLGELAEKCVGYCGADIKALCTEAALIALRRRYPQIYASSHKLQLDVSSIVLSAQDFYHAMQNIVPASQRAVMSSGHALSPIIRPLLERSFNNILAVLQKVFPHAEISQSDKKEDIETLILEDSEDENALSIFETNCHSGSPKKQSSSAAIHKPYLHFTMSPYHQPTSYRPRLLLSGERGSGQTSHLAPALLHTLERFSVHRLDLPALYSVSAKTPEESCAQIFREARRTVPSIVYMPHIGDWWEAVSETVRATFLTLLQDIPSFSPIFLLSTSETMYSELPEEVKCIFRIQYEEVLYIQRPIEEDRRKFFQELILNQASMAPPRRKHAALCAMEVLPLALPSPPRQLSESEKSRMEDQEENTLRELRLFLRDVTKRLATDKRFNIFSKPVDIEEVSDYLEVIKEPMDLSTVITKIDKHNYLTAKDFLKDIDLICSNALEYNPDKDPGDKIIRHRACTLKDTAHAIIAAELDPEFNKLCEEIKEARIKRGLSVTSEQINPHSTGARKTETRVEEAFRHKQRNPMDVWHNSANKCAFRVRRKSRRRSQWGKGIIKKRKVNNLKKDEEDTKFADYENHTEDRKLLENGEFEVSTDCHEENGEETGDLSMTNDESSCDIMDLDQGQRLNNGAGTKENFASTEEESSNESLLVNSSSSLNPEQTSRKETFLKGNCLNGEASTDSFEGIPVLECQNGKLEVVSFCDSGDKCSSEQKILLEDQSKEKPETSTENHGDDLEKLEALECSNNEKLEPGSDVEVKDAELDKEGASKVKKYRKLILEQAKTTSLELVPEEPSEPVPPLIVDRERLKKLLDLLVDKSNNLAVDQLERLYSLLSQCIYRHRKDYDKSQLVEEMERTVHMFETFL
Procedure, shortened: (§1)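 GST tag removed by PreScission cleavage after glutathione-resin capture. Protein and peptides were dialyzed into 20 mM NaH2PO4 pH 7.0, 150 mM NaCl. Peptide dilution heats were subtracted. KD is the mean ± SD of triplicates; non-binders were run in duplicate.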

[2] = molecular target: T1, ATPase family AAA domain-containing protein 2B; assay: Binding affinity to N-terminal GST tagged human ATAD2B (953-1085 residues) expressed in Escherichia coli by ITC analysis; settings: for pKd: read-out: Kd; procedure, shortened: as §1
[3] = molecular target: T2, ATPase family AAA domain-containing protein 2 (Homo sapiens, UniProt Q6PL18); assay: Binding affinity to N-terminal GST tagged human ATAD2 (1-25 residues) expressed in Escherichia coli by ITC analysis
T2 sequence (Q6PL18 whole entry): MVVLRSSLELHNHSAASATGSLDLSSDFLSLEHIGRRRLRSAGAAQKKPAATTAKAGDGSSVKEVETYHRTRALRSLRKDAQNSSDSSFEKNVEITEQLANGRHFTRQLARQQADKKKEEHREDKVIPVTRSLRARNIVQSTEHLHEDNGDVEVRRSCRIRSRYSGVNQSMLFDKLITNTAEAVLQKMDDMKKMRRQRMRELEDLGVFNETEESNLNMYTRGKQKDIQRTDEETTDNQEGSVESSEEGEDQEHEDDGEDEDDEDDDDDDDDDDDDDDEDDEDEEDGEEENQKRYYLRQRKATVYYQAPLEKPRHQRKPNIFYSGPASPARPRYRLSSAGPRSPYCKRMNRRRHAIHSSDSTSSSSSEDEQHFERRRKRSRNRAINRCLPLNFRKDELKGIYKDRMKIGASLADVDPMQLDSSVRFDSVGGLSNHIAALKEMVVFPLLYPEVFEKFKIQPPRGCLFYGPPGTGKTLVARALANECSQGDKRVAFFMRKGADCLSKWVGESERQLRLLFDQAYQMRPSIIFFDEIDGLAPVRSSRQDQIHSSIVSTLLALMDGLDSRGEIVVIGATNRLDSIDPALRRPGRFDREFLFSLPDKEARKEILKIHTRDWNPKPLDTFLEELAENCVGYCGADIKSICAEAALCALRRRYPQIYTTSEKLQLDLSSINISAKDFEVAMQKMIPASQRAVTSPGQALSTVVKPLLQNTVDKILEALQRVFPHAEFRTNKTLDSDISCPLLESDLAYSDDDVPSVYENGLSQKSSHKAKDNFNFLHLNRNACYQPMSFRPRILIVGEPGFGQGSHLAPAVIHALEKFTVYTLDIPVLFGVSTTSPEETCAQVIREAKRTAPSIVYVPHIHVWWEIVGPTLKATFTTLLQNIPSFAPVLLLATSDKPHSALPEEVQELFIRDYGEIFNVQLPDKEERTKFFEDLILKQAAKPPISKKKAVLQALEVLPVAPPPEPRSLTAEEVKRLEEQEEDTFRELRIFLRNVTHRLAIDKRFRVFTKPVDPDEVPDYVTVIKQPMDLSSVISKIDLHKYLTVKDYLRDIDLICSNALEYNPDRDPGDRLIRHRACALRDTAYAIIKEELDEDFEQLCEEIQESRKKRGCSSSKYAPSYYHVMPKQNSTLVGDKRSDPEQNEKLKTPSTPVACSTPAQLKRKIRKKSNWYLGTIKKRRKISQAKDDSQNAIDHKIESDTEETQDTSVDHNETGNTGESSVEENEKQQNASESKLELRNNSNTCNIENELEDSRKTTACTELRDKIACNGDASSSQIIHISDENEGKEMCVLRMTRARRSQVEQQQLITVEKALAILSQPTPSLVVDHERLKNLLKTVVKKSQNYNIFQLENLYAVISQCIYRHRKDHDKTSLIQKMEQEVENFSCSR

[4] = Binding affinity to N-terminal GST tagged human ATAD2B Y995A mutant expressed in Escherichia coli by ITC analysis; procedure, shortened: as §1
[5] = Binding affinity to N-terminal GST tagged human ATAD2B Y1037A mutant expressed in Escherichia coli by ITC analysis; procedure, shortened: as §1
[6] = Binding affinity to N-terminal GST tagged human ATAD2B N1038A mutant expressed in Escherichia coli by ITC analysis; procedure, shortened: as §1
[7] = molecular target: T2, ATPase family AAA domain-containing protein 2; assay: Binding affinity to N-terminal GST tagged human ATAD2 (1-20 residues) expressed in Escherichia coli by ITC analysis

Compound | Kd [1] | pKd [2] | Kd [2] | Kd [4] | Kd [5] | further results
Cc1cncc(-c2ccc(N[C@@H]3CCNC[C@H]3OCC3CCS(=O)(=O)CC3)c3[nH]c(=O)c(C)cc23)c1 | Not Active | 6.78 |  |  |  | 
CC(=O)NCCCC[C@H](NC(=O)CNC(=O)CN)C(=O)NCC(=O)N[C@@H](CC(C)C)C(=O)NCC(=O)N[C@@H](CCCCNC(C)=O)C(=O)NCC(=O)NCC(=O)N[C@@H](C)C(=O)O |  |  | Not Active |  |  | 
C[C@H](N)C(=O)N[C@@H](CCCNC(=N)N)C(=O)N[C@H](C(=O)N[C@@H](CCCCN)C(=O)N[C@@H](CCC(N)=O)C(=O)N[C@H](C(=O)N[C@@H](C)C(=O)N[C@@H](CCCNC(=N)N)C(=O)N[C@@H](CCCCN)C(=O)N[C@@H](CO)C(=O)N[C@H](C(=O)NCC(=O)O)[C@@H](C)O)[C@@H](C)O)[C@@H](C)O |  |  | Not Active |  |  | 
CC(=O)NCCCC[C@H](NC(=O)CNC(=O)[C@H](CC(C)C)NC(=O)CNC(=O)[C@H](CCCCN)NC(=O)CNC(=O)CNC(=O)[C@H](CCCCN)NC(=O)CN)C(=O)NCC(=O)NCC(=O)N[C@@H](C)C(=O)N[C@@H](CCCCN)C(=O)N[C@@H](CCCNC(=N)N)C(=O)O | Not Active | 4.30 |  | Not Active | Not Active | pKd [3]: 5.60
CC(=O)NCCCC[C@H](NC(=O)CN)C(=O)NCC(=O)NCC(=O)N[C@@H](CCCCN)C(=O)NCC(=O)N[C@@H](CC(C)C)C(=O)NCC(=O)N[C@@H](CCCCN)C(=O)NCC(=O)NCC(=O)N[C@@H](C)C(=O)N[C@@H](CCCCN)C(=O)N[C@@H](CCCNC(=N)N)C(=O)O |  |  | Not Active |  |  | Kd [6]: Not Active
C[C@H](NC(=O)[C@H](CCCCN)NC(=O)CNC(=O)CNC(=O)[C@@H](NC(=O)[C@H](CO)NC(=O)[C@H](CCCCN)NC(=O)[C@@H](N)CCCNC(=N)N)[C@@H](C)O)C(=O)N1CCC[C@H]1C(=O)N[C@@H](CCCNC(=N)N)C(=O)N[C@@H](CCCCN)C(=O)N[C@@H](CCC(N)=O)C(=O)O |  |  | Not Active |  |  | 
CC(=O)NCCCC[C@H](NC(=O)CNC(=O)CNC(=O)[C@H](CCCCN)NC(=O)CN)C(=O)NCC(=O)N[C@@H](CC(C)C)C(=O)NCC(=O)N[C@@H](CCCCN)C(=O)NCC(=O)NCC(=O)N[C@@H](C)C(=O)N[C@@H](CCCCN)C(=O)N[C@@H](CCCNC(=N)N)C(=O)O |  |  | Not Active |  |  | 
H-LGK(Ac)GGAK(Ac)RHRK-OH |  | 3.67 |  |  |  | 
H-LGKGGAK(Ac)RHRK-OH |  |  | Not Active |  |  | 
H-SGRGK(Ac)GGK(Ac)GL-OH | Not Active | 4.55 |  | Not Active | Not Active | pKd ([6]; read-out: Kd): 3.21
H-SGRGK(Ac)GGKGL-OH | Not Active | 4.32 |  | Not Active | Not Active | pKd [7]: 4.66
H-SGRGK(Ac)QGGKARA-OH | Not Active | 4.37 |  | Not Active | Not Active | 
H-SGRGKGGK(Ac)GL-OH |  | 2.93 |  |  |  | 
